# Screens from PubChem BioAssay.
# Rad51 HR inh: blocks human Rad51 in homologous recombination; inhibition, % at 10 µM; hRad51 DNA strand exchange, fluorescence dequenching; Q06609; hit rate 0.085% among 200,000;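 active means inhibition above 40% at the single screening dose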;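 further: 0% = DMSO control wells and 100% = blanks with heterologous ssDNA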
#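 Material: human Rad51–ssDNA filaments; Probe or stimulus: labelled 47-mer dsDNA for strand exchange; Doses: single 10 µM dose; Incubation: 37 °C 15-min filament assembly, 30-min compound preincubation, 15-min exchange; Technique: FRET fluorescence dequenching, excitation 485 nm, emission 520 nm; Measure: Fluorescence-based percent inhibition, control- and blank-normalised; Benchmarks: plate control and blank wells.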
# PMI act satM6P: PMI (human) activation, high substrate; coupled PMI enzyme assay, resazurin fluorescence, 20 min; stronger effect = higher value; 1 = untreated enzyme, 0 = substrate-free blank; P34949; hit rate 0.34% among 190,000; activation factor at 20 µM;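 active means activation factor of 2 or more at 20 µM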
# Target sequence (P34949 whole entry, looked up): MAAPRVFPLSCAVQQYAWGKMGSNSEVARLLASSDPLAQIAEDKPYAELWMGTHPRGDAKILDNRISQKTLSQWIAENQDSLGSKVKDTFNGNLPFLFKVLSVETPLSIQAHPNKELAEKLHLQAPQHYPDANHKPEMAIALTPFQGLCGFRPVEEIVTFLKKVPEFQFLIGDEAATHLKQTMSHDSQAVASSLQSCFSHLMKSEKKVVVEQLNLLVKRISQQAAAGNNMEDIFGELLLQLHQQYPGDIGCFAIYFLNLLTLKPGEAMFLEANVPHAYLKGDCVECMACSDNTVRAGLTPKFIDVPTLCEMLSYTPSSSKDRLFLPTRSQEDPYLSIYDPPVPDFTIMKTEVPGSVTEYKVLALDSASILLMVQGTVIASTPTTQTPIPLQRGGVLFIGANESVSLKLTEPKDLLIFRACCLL
#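 Test system: Human PMI in coupled enzyme assay | Input: 15 ng/mL PMI | Medium: HEPES-buffered pH 7.4 with magnesium and detergent | Compound: One concentration, 20 µM, in 1% DMSO | Incubation: Enzyme reaction with compound 20 min at room temperature | Detection: Diaphorase-driven resazurin-to-resorufin fluorescence, excitation 544, emission 590 nm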
# WT yeast gro inh: growth inhibition of WT yeast, mitochondrial fusion screen; inhibition, % at 10 µM; mitochondrial fusion phenotypic screen, WT strain; AID 1362; hit rate 2.1% among 190,000; in the data active means inhibition above about 58%; tested in S. cerevisiae
# PMI activator: activators of human phosphomannose isomerase; P34949; purified human PMI, coupled resazurin fluorescence, 20 min; stronger effect = higher value; 1 = vehicle control, 0 substrate-free wells; activation factor at 20 µM; hit rate 0.005% among 190,000; AID 1214;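 active means activation factor of 2 or more at 20 µM, relative to plate controls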
# Calpain2 inh: inhibitors of pig calpain II; AID 1236; hit rate 0.37% among 220,000; inhibition, % at 16 µM; purified calpain II, fluorogenic peptide substrate, 30 min;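 active means inhibition above about 50%, limit read from the data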
# Lmaj promast: reduces viability of Leishmania major promastigotes; AID 1063; resazurin fluorescence viability; hit rate 9% among 200,000; inhibition, % at 10 µM; in the data active means inhibition above about 50%;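 further: promastigotes grown with compound for 44 hours at 28 °C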
# The depositor's hits bear a star; i = inactive; . = no result shown. Only some compounds are listed: those with a hit (about 9.8% of all), similar ones and a draw of the others.
SMILES,Rad51 HR inh,PMI act satM6P,WT yeast gro inh,PMI activator,Calpain2 inh,Lmaj promast
CCOC(=O)N1CCC(=NNc2ccnc3cc(Cl)ccc23)CC1,-4,1.5,29,1.6,-19,61*
N#Cc1cnc(NOCc2ccc(Cl)cc2)nc1,-2,1.1,-12,1.1,-20,-4
CCCn1nc(Oc2nc(N(C)C)nc(N(C)C)n2)ccc1=O,-1,.,-7,.,-31,-4
CC(C)CCn1nc(C(=O)Nc2nc3c(s2)CCCC3)c2ccccc2c1=O,-7,0.9,31,0.9,24,65*
N#Cc1c(-c2ccc(Cl)cc2)c2c([nH]c1=O)-c1ccccc1OC2,-2,.,.,.,-333,.
Cc1ccc(C(c2c(C)nn(-c3ccccc3)c2N)c2c(C)nn(-c3ccccc3)c2N)cc1,-3,0.8,16,0.8,20,95*
CCOC(CCn1c(SCc2ccc([N+](=O)[O-])cc2)nc2ccccc2c1=O)OCC,-5,1,8,0.8,2,51*
CCCC(=O)Nc1ccccc1Sc1ncnc2scc(-c3ccccc3)c12,12,0.9,18,1,18,55*
Cc1nnsc1-c1c(C(=O)N2CCOCC2)c(C)nn1-c1ccc(Cl)cc1,13,.,.,.,15,.
CCCCC(=O)NC(NC(=S)N1CCCCCC1)C(Cl)(Cl)Cl (stereo not drawn),4,1,-2,1,5,7
Cc1nc(C(=O)N2CCc3c([nH]c4ccccc34)C2c2cc(F)ccc2F)cs1 (stereo not drawn),.,0.8,75*,0.8,1,54*
COC(=O)C(Cc1ccccc1)NS(=O)(=O)c1ccc(F)cc1Br (stereo not drawn),-6,.,.,.,10,.
C/C(CCc1ccc2c(c1)OCO2)=N\N=C(/N)SC1CC(=O)N(c2ccc(Cl)cc2)C1=O (stereo not drawn),0,0.9,65*,0.8,-179,3
CN(C)S(=O)(=O)c1ccc(NC(=O)CN2CCC(Cc3ccccc3)CC2)cc1,33,1,12,0.9,-16,76*
COc1ccc(CNC(=O)COc2ccc(S(=O)(=O)NC(C)C)cc2)cc1,-1,1,5,1,-15,65*
COCCN1CCN(c2cc(-c3ccccc3)nc3cc(-c4cccc(F)c4)nn23)CC1,-5,1,77*,1,-181,87*
O=C(C1CCCO1)N1CCN(C(=S)Nc2ccc(F)cc2)CC1 (stereo not drawn),-5,1,-4,1,-9,56*
N#Cc1cc2ccccc2nc1SCC(=O)Nc1ccc(S(=O)(=O)N2CCCC2)cc1,0,1,-47,0.9,-303,96*
O=C(O)c1cc2n(n1)CCN(Cc1ccccc1Cl)C2=O,13,1.1,-4,1.2,3,-8
Cc1cc(N2C(=O)C=CC2=O)c([N+](=O)[O-])cc1C,5,1.6,62*,1.2,-13,23
COc1ccccc1C1(CC(=O)Nc2nccs2)CCOC(C(C)C)C1 (stereo not drawn),2,1,6,0.9,2,85*
COc1cc(C(=O)O/N=C2\C=CC(=O)C(C)=C2)cc(OC)c1OC,3,0.3,-23,0.5,13,101*
CSc1nnc2c(n1)OC(c1ccccn1)N(C(C)=O)c1ccccc1-2 (stereo not drawn),-18,1,-3,1.2,-26,-2
COc1cccc(CN(C(=O)Cn2nnc(-c3ccccc3F)n2)C(C(=O)NC(C)(C)C)c2ccncc2)c1 (stereo not drawn),9,1,-6,0.9,-19,6
Cc1ccc(-c2nc(NCCN3CCOCC3)c3ccccc3n2)cc1,10,1,4,1,-11,81*
SMILES,Rad51 HR inh,PMI act satM6P,WT yeast gro inh,PMI activator,Calpain2 inh,Lmaj promast
CC(C)c1ccc(S(=O)(=O)Nc2ccc(SC(F)F)cc2)cc1,-15,0.8,85*,0.7,28,-10
CC(C)n1nc(C(=O)Nc2nnc(SCc3c(Cl)cccc3Cl)s2)c2ccccc2c1=O,-4,1,5,0.9,-466,0
CC(C)N(Cc1nc(-c2ccc(Cl)cc2)no1)C(=O)CCC1CCCC1,10,0.9,67*,0.9,-9,-7
COc1ccc(C2SCC(=O)N2CCc2ccc(OC)c(OC)c2)cc1 (stereo not drawn),1,.,26,.,17,-3
CCN(CC(=O)Nc1cc(Cl)ccc1OC)CC(=O)NC1CCS(=O)(=O)C1 (stereo not drawn),24,.,.,.,-3,.
Cc1[nH]n(-c2nc(-c3ccccc3F)cc(=O)[nH]2)c(=O)c1CCO,-2,0.9,5,1,17,-3
CCOC(=O)C1(Cc2cccc(OC)c2)CCN(Cc2cccc3c2OCO3)CC1,.,1,16,0.9,-12,54*
O=C(Nc1c2ccccc2nc2ccccc12)C(Cl)(Cl)Cl,-4,1.5,33,1.2,i,100*
O=C1N/C(=C/c2ccc(N3CCOCC3)o2)C(=O)N1c1cccc(Cl)c1,-230,0.8,8,1,-39,2
Clc1ccc(-c2nnc(-c3ccccc3)c(N3CCSCC3)n2)cc1,-3,1,65*,1.1,20,16
Cc1c(Cl)cccc1NC(=S)NCCc1ccc(C(F)(F)F)cc1,-1,1,81*,1,20,31
Cc1nn(-c2cc(N3CCCC3)ccc2[N+](=O)[O-])c(=O)c2ccccc12,1,1,-13,0.9,14,-1
Cc1ccc(CSc2ccc3nnc(-c4ccccn4)n3n2)cc1,7,1.1,-17,1.1,-3,2
COc1ccc(C)cc1NC(=O)C(Sc1nnc2ccccn12)c1ccccc1 (stereo not drawn),.,1,4,1,21,0
COc1ccc(CNC(=O)CN(c2ccccc2)S(=O)(=O)N(C)C)cc1,7,0.9,7,0.9,-8,0
CCOC(=O)c1c(C)n(-c2ccc(C)cc2)c2c(C(C(C)=O)C(=O)O)c(Br)c(O)c(O)c12 (stereo not drawn),-3,0.7,43,0.6,-42,50*
O=C(NNC(=O)c1ccccn1)c1cccc([N+](=O)[O-])c1,0,1,-6,0.9,-2,58*
O=C(COC(=O)CNS(=O)(=O)c1c(Cl)cccc1Cl)Nc1cccnc1Cl,.,0.9,-2,1,-3,-6
Fc1cccc(NC(=S)NNc2c3ccccc3nc3ccccc23)c1,5,2.1*,76*,1.4,-37,15
Cc1cc(C(=O)CCl)c(C)n1-c1cccc(S(=O)(=O)N2CCOCC2)c1,16,1.4,-6,1.2,-32,101*
CCOc1ccccc1OCCOCCOc1ccccc1[N+](=O)[O-],3,0.9,8,1,5,-2
CCOC(=O)c1c(CN2CCN(CCO)CC2)n(C)c2cc(Br)c(OC)cc12,.,1,12,1,-6,54*
